Laboratory results as given in publication PMC10842363 (Clinical cancer research : an official journal of the …, 2023).
Where two headings read alike, the source gives them in different places.

Tests used:
kinases = test: KINOMEscan kinase selectivity assay; type: binding
How it was run: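 Competition binding: kinases were T7 phage-tagged (grown in BL21-derived E. coli) or HEK-293-expressed with DNA tags. Incubated with biotinylated-ligand streptavidin beads and test compound (40x DMSO stocks) in SeaBlock/PBS/Tween/DTT buffer, 1 h RT. Eluted with 0.5 μM non-biotinylated ligand (30 min); kinase quantified by qPCR. Selectivity score S = hits/assays at a %Ctrl threshold, mutants excluded.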

[1] = In vivo pharmacokinetic study, single dose; conditions: IP administration, CD1 female mice
[2] = Repeated dosing tolerability; type: in vivo; conditions: repeated dosing from 30 to 100 mg/kg
[3] = Safety readouts in treated mice; type: in vivo
[4] = 28-day oral dosing study in mice; type: in vivo; conditions: oral dosing for 28 days, exposures similar to 50 mpk IP; data not shown
T-HEp3 cells = test: T-HEp3 HNSCC PDX i.v. injection, solitary lung DCCs in Balb/c nu/nu mice; type: in vivo, human; conditions: 50 mg/kg for 10 days, started 24 h after i.v. injection
EMT6 cells = test: EMT6 syngeneic spontaneous lung metastasis model; type: in vivo, Balb/c mice; conditions: 10 mg/kg
D-HEp3 cells = test: Chick chorioallantoic membrane; type: in vivo, human; conditions: 20 μM, 6-day treatment, CAM
MMTV-HER2 cells = test: Established metastases after tail vein injection of MMTV-HER2 cells; type: in vivo, mouse; conditions: 50 mg/kg for 2 weeks, started 3 weeks after tail vein injection
[5] = Mammary gland morphology in non-tumor bearing healthy mice; type: in vivo; conditions: 2 weeks
MMTV-HER2 tumors = test: Primary tumor growth in MMTV-HER2 females; type: in vivo, mouse
SKBR3 cells = test: 3D acini culture in Matrigel, SKBR3; type: cell-based; conditions: SKBR3, 2 μM, 10-day treatment
ZR-75-1 cells = test: 3D acini culture in Matrigel, ZR-75-1; type: cell-based; conditions: ZR-75-1, 2 μM, 10-day treatment
[6] = tested on: HER2+ tumors, DCCs and metastases; test: Sequential Abemaciclib then HC4 treatment in MMTV-HER2 mice; type: in vivo, mouse; conditions: for GADD34 expression in primary tumors / Ki67 staining in primary tumors: 50 mpk daily, 4 weeks
GADD34 [7] = conditions: MCF10A breast pre-malignant cells
GADD34 [8] = conditions: E0771 luminal B breast cancer cells
PERK [9] = biological target: T1, PERK (Homo sapiens, UniProt Q9NZJ5); conditions: MCF10A cells overexpressing HER2
T1 sequence (Q9NZJ5 30-1116): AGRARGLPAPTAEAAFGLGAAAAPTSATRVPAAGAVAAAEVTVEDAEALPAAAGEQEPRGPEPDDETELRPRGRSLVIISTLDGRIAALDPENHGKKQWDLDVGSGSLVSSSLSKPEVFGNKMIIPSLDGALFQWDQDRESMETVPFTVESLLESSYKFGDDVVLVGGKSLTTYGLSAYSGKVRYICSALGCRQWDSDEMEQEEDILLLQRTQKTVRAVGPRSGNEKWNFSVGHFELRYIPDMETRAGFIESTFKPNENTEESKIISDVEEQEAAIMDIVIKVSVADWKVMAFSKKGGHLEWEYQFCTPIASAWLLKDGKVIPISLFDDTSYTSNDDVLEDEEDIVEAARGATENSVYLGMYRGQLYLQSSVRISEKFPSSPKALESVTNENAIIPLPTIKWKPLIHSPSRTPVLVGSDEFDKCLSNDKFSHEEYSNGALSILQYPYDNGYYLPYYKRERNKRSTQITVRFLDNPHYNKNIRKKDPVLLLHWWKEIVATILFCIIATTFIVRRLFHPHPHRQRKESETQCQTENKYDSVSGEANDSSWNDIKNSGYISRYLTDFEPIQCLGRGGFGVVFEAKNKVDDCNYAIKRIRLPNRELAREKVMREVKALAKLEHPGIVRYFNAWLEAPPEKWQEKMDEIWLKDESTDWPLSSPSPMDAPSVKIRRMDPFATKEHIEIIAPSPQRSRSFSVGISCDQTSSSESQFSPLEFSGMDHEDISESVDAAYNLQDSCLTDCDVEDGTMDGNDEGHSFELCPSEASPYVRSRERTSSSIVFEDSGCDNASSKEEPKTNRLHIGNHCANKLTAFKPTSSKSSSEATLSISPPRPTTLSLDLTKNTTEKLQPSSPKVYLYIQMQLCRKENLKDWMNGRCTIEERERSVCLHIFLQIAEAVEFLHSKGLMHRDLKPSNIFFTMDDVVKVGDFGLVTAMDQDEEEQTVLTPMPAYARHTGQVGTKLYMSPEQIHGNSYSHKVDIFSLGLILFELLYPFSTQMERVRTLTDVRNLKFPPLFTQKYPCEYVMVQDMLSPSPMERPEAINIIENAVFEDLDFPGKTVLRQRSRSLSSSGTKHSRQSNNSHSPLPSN

PERK [10] = biological target: T1, PERK; conditions: HEK293 cells stimulated with Tunicamycin
MCF10A-HER2 cells [11] = conditions: MCF10A-HER2 cells treated with HC4
[12] = tested on: Fv2E-ΔNPERK fusion construct-expressing cell line; conditions: PERK dimerization induced with AP20187
PERK [13] = biological target: PERK (Mus musculus, UniProt Q9Z2B5); conditions: 50 mpk IP daily, 2 weeks
Chain of PERK (Mus musculus, UniProt Q9Z2B5) (Q9Z2B5 29-1114): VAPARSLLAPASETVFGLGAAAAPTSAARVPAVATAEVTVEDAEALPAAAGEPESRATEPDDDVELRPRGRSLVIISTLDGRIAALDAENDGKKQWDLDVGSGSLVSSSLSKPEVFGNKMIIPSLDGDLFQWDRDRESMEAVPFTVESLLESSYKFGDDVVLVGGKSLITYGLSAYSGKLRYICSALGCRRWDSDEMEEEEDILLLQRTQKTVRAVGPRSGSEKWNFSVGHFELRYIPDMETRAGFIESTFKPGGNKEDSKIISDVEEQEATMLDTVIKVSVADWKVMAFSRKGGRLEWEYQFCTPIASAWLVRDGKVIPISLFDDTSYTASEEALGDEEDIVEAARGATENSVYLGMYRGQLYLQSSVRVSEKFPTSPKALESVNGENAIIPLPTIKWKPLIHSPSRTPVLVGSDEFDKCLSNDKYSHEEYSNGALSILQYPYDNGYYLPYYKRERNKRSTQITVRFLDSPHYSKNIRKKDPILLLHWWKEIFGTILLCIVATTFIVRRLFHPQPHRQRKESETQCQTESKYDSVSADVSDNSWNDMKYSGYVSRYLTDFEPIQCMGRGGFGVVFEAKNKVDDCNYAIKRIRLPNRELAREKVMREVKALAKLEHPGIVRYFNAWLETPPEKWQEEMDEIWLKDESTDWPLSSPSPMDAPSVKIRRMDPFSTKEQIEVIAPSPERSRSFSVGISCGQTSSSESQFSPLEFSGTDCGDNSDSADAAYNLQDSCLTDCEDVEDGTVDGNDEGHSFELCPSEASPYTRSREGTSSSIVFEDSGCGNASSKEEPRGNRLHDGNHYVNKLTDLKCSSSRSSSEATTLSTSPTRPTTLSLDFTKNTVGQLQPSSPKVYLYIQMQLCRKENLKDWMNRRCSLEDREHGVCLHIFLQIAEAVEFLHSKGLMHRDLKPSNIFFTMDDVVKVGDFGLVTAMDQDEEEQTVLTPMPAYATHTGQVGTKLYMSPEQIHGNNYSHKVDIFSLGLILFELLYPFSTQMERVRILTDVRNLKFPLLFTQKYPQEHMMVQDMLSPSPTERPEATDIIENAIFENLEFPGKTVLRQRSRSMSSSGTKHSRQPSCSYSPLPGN

[14] = tested on: HER2+ DCCs and metastases
[15] = tested on: HER2-driven early lesions in the mammary gland
MCF10A-HER2 cells [16] = tested on: MCF10A-HER2 cells
HER2 [17] = tested on: HER2
HER2 [18] = tested on: HER2; remark: listed apart in the source
HER2 [19] = conditions: HC4-treated vs control animals
[20] = MCF10A-HER2, 2 μM, +/- EGF 100 ng/ml
[21] = MCF10A-HER2, in presence of Thapsigargin 4 nM

For Cc1cc(NC(=O)[C@H](O)c2cc(F)cc(F)c2)ccc1-c1cnc(N)c(C(=O)NC(C)C)c1 [HC4], which “specificity for EIF2AK3 (PERK) over EIF2AK1 (HRI), EIF2AK2 (PKR), EIF2AK4 (GCN2) or HER2” value (kinases; Supplementary Table S3) is on record?
The value was “high specificity”.

What about the “KINOMEscan kinase profiling selectivity” value (kinases; compared to other PERK inhibitors, specifically GSK2656157, even at 10 μM) of the same compound?
The value was “exceedingly high selectivity”.

What about the bioavailability [1] of the same compound?
The bioavailability was “demonstrated bioavailability”.

And the body weight [2]?
Its body weight is “no significant changes”.

What about the tolerability [2] of the same compound?
Its tolerability is “well tolerated”.

What about the “bone marrow cell homeostasis and peripheral blood white cells (total cell counts)” value ([3]; MMTV-HER2 females, 50 mpk IP daily, two weeks) of the same compound?
The value was “did not have a significant effect”.

What about the “glucose levels, bone marrow or peripheral blood cell counts, drinking and feeding behavior” value ([3]; non-tumor or cancer bearing mice, doses used) of the same compound?
The value was “did not significantly affect”.

What about the “effects on the pancreas or clinical chemistry (insulin and glucose levels)” value [4] of the same compound?
Its value is “no deleterious effects”.

And the “reduction in the number of solitary HEp3 DCCs in the lung” value (T-HEp3 cells)?
Its value is ~ 3 fold.

What about the primary tumor growth (EMT6 cells; 17 days, not shown) of the same compound?
The primary tumor growth was “without affecting”.

And the “metastatic incidence and multiplicity of lesions per lung/animal” value (EMT6 cells; started 9 days after implanting, 17 days of treatment)?
The value was “strongly inhibited”.

And the “dormant D-HEp3 cells in vivo” value (D-HEp3 cells)?
Its value is “eradication”.

What about the “increase in cleaved caspase-3 positive D-HEp3 cells in the nodules” value (D-HEp3 cells) of the same compound?
The value was 5 fold.

What about the “frequency of already established micro-metastases” value (MMTV-HER2 cells) of the same compound?
Its value is “not affecting”.

And the “macro-metastatic lesion incidence and total metastatic burden” value (MMTV-HER2 cells)?
The value was “strongly reduce”.

And the “normal branching and morphology of the mammary gland ductal tree” value [5]?
The value was “did not affect”.

And the tumors showing regression (MMTV-HER2 tumors; 2-week window treatment)?
The tumors showing regression was “Four”.

And the “DNA fragmentation (TUNEL staining) in tumor sections” value (MMTV-HER2 tumors; 50 mpk daily, two weeks)?
The value was “significant increase”.

And the “median final tumor volume” value (MMTV-HER2 tumors; 50 mpk daily, two weeks)?
Its value is “significant decrease”.

And the tumor growth (MMTV-HER2 tumors; overt tumors, 50 mpk daily, two weeks)?
Its tumor growth is “reduced growth rate”.

What about the “levels of proliferation (phospho-histone H3 IHC) in tumors” value (MMTV-HER2 tumors; vehicle- vs HC4-treated tumors) of the same compound?
The value was “not different”.

What about the “levels of apoptosis (cleaved caspase-3)” value (SKBR3 cells) of the same compound?
Its value is “significantly increased”.

What about the “levels of apoptosis (cleaved caspase-3)” value (ZR-75-1 cells) of the same compound?
Its value is “significantly increased”.

What about the “GADD34 expression in primary tumors” value [6] of the same compound?
The value was “completely erased”.

What about the “Ki67 staining in primary tumors” value [6] of the same compound?
Its value is “does not dramatically affect”.

What about the “thapsigargin induced GADD34 expression” value (GADD34 [7]) of the same compound?
The value was “completely eliminated”.

And the “thapsigargin induced GADD34 expression” value (GADD34 [8])?
The value was “completely eliminated”.

And the “P-PERK (P-T980) levels” value (PERK [9])?
Its value is “effectively decreased”.

And the “P-PERK (P-T980) levels” value (PERK [10])?
Its value is “effectively decreased”.

What about the “sensitivity to low dose thapsigargin treatment” value (MCF10A-HER2 cells [11]) of the same compound?
The value was “sensitive”.

And the “rescue of pro-apoptotic function of strong PERK activation” value [12]?
Its value is “fully rescued”.

What about the “P-PERK inhibition in pancreatic tissue, especially pancreatic islets” value (PERK [13]; IHC) of the same compound?
Its value is “only partial inhibition”.

What about the “P-PERK and P-eIF2α levels by IHC” value (PERK [13]; mammary gland ducts and pancreatic tissue) of the same compound?
The value was “significant decrease”.

And the “decrease in P-PERK levels by western blot” value (PERK [13]; tumor lysates)?
Its value is “around 50%”.

What about the area of macro-metastases ([14]; 50 mpk IP daily, two weeks) of the same compound?
Its area of macro-metastases is “not accompanied by a significant effect”.

What about the “number and incidence of lung macro-metastases (>100 cells)” value ([14]; 50 mpk IP daily, two weeks) of the same compound?
Its value is “reduced”.

What about the “number of DCCs in bone marrow” value ([14]; 50 mpk IP daily, two weeks) of the same compound?
Its value is “significantly decreased”.

What about the “number of P-Rb positive solitary DCCs in lung” value ([14]; 50 mpk IP daily, two weeks) of the same compound?
Its value is “not affecting”.

What about the “number of lung micro-metastases (2-100 cells)” value ([14]; 50 mpk IP daily, two weeks) of the same compound?
The value was “significant decrease”.

What about the “number of non-proliferating (P-Rb negative) single DCCs in lung” value ([14]; 50 mpk IP daily, two weeks) of the same compound?
Its value is “significantly reduced”.

And the “HER2+ circulating tumor cells in blood” value ([14]; vehicle vs HC4-treated animals)?
Its value is “no significant differences”.

What about the “mammary glandular architecture (ductal branching)” value ([15]; 24-week-old MMTV-HER2 females, 50 mpk, 2 weeks) of the same compound?
The value was “less dense branching”.

And the “cytokeratin 8/18 expression in the luminal layer” value ([15]; 50 mpk, 2 weeks)?
The value was “increased expression”.

And the “number of occluded hyperplasias and DCIS-like lesions relative to vehicle” value ([15]; 50 mpk, 2 weeks)?
Its value is “less than half”.

What about the “hollow lumen mammary gland ducts, share of structures” value ([15]; around 20 % in control females) of the same compound?
The value was “more than 60%”.

What about the “levels of proliferation (phospho-histone H3)” value (MCF10A-HER2 cells [16]; 3D acini cultures, 2 μM, cell line not given) of the same compound?
Its value is “did not detect a significant change”.

What about the “levels of apoptosis (cleaved caspase-3)” value (MCF10A-HER2 cells [16]; MCF10A-HER2, 2 μM, 10-day treatment) of the same compound?
The value was “significantly increased”.

And the “P-AKT, P-S6 and P-ERK1/2 levels” value (HER2 [17]; [20])?
The value was “downregulation”.

And the “basal and EGF-induced levels of P-EGFR and P-HER2” value (HER2 [17]; [20])?
The value was “decreased”.

What about the “levels of P-HER2 and P-AKT” value (HER2 [17]; [21]) of the same compound?
The value was “decrease”.

What about the “molecular weight of phosphorylated HER2 protein” value (HER2 [17]; [21]) of the same compound?
Its value is “lower molecular weight”.

What about the “total HER2 levels or heterodimerization with EGFR” value (HER2 [17]; surface biotinylation and co-immunoprecipitation, data not shown) of the same compound?
Its value is “No obvious effect”.

And the “endocytosed phospho- and total HER2” value (HER2 [18]; MCF10A-HER2, reversible surface biotinylation)?
The value was “clearly increased”.

And the “abundance of P-HER2 and total HER2 in the cell surface” value (HER2 [18]; MCF10A-HER2, not shown)?
Its value is “did not significantly alter”.

And the “P-HER2 levels in tumors (area and intensity score)” value (HER2 [19])?
Its value is “significantly lower”.

Which results are given for CCN1CCN(Cc2ccc(Nc3ncc(F)c(-c4cc(F)c5nc(C)n(C(C)C)c5c4)n3)nc2)CC1 [Abema, Abemaciclib]?
GADD34 expression in primary tumors [6]: increases; Ki67 staining in primary tumors [6]: reduces; Ki67+ solitary DCCs ([6]; lung sections): almost absent
